Active and inactive are the calls of the source. The rule behind the calls is not given here.
Columns and labels:
A549 = assay: Disruption of tubulin network in human A549 cells assessed as disaggregation of microtubules at 1 uM […]; type: functional, cell-based
NCI-H460 = assay: Cell viability against human NCI-H460 cells at 10 uM; type: functional
SF-268 = assay: Cell viability against human SF268 cells at 10 uM; type: functional
MCF7 = assay: Cell viability against human MCF7 cells at 10 uM; type: functional
Jurkat = assay: Cell cycle arrest in human Jurkat cells at mitosis at 0.5 uM after 24 hrs; type: functional
Summary of the method: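 Exponentially growing Jurkat cells were exposed for 24 h, then pelleted at 400g for 5 min. Hypotonic KCl (75 mM, 4 °C) was applied for 20 min, followed by methanol–acetic acid (3:1) fixation and Giemsa staining. 400 cells per treatment were scored microscopically; mitotic index is the fraction with mitotic figures. Three independent experiments, mean ± SEM.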

Tubulin (Sus scrofa) = Tubulin (Sus scrofa) (UniProt P02554+P02550); assay: Inhibition of pig brain tubulin polymerization at 3 uM
Sequence of Tubulin (Sus scrofa) (P02550 whole entry, looked up): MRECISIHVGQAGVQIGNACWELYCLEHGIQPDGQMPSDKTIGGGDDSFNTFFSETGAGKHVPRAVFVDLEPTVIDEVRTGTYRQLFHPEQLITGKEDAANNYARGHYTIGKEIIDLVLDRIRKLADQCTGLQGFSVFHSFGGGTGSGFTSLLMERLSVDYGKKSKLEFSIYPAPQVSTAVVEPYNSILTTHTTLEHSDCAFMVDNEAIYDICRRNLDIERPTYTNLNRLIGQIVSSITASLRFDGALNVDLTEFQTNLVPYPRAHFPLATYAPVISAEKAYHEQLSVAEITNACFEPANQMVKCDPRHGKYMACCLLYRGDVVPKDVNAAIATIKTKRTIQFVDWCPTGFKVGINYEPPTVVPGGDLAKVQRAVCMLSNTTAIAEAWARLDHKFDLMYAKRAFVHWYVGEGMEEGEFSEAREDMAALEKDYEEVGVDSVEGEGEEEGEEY
Sequence of Tubulin (Sus scrofa) (P02554 whole entry, looked up): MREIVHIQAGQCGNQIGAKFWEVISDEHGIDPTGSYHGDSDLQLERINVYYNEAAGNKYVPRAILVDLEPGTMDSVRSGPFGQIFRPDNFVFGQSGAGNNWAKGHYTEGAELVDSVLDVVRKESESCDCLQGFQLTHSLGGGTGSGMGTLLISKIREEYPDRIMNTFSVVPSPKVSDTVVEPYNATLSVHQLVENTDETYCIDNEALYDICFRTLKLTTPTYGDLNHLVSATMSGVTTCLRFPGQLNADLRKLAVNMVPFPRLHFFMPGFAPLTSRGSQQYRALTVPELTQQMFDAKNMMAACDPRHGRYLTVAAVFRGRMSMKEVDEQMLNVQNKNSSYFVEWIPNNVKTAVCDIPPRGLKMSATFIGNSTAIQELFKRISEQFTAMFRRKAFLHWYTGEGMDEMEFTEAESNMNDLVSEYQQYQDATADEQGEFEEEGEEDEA

SMILES	Activity (NCI-H460)	Activity (SF-268)	Activity (MCF7)	other results
CC[C@]1(O)C[C@@H]2CN(CCc3c([nH]c4ccccc34)[C@@](C(=O)OC)(c3cc4c(cc3OC)N(C)[C@H]3[C@@](O)(C(=O)OC)[C@H](OC(C)=O)[C@]5(CC)C=CCN6CC[C@]43[C@@H]65)C2)C1	–	–	–	Activity (A549): Active
Cc1cc2ncc3c4ccccc4c(C#N)n3c2cc1C	78%	83%	97%	–
N#Cc1c2ccccc2c2cnc3ccccc3n12	91%	94%	107%	–
COc1cc2c(c(OC)c1OC)-c1ccc(OC)c(=O)cc1[C@@H](NC(C)=O)CC2 [COLCHICINE]	–	–	–	Activity (Jurkat): 50%
CC(=O)O[C@H]1C(=O)[C@@]2(C)[C@H]([C@H](OC(=O)c3ccccc3)[C@]3(O)C[C@H](OC(=O)[C@H](O)[C@@H](NC(=O)c4ccccc4)c4ccccc4)C(C)=C1C3(C)C)[C@]1(OC(C)=O)CO[C@@H]1C[C@@H]2O	–	–	–	Activity (Tubulin (Sus scrofa)): Active
N#Cc1c2ccccc2c2cnc3cc(Cl)c(Cl)cc3n12	104%	104%	108%	–

From ChEMBL document CHEMBL1144782, “Isoindolo[2,1-a]quinoxaline derivatives, novel potent antitumor agents with dual inhibition of tubulin polymerization and topoisomerase I” (2008)
